Screening results deposited in PubChem BioAssay by Sanford-Burnham Center for Chemical Genomics.
DNMT1 inh: human DNMT1 methyltransferase inhibitors, primary screen, biochemical, molecular beacon, fluorescence, HinP1I cleavage, uHTS; DNA (cytosine-5)-methyltransferase 1 (Homo sapiens), P26358; inhibition (reported as % activation of signal), % at 10 µM; 360,000 tested, 0.83% active; AID 588458, 2011; in the data active = inhibition above about 50%
STEP inh: STEP phosphatase inhibitors, primary screen, biochemical, fluorescence intensity, uHTS | inhibition, % at 20 µM | 360,000 tested, 0.25% active | Tyrosine-protein phosphatase non-receptor type 5 (Homo sapiens), P54829 | recombinant STEP, OMFP fluorogenic substrate;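 active = inhibition at 20 µM, scaled per plate between control wells, above about 37%, limit read from the data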;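 also: 0% = DMSO with enzyme and substrate and 100% = substrate only without enzyme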
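material = STEP tyrosine phosphatase | reagent = fluorogenic phosphatase substrate OMFP at 25 µM final | doses = single compound dose of 20 µM, 1% DMSO final | schedule = 20 min reaction, room temperature, in the dark | measured by = fluorescence, 480/540 nm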
SUMO1 PPI mod: modulators of SUMO1 protein-protein interactions, primary screen, biochemical, uHTS | SUMO1 binding to a labelled peptide, TR-FRET, 1 h | inhibition, % at 20 µM | 360,000 tested, 0.33% active | Small ubiquitin-related modifier 1 (Homo sapiens), P63165; in the data active = inhibition above about 37%
Target sequence (P63165 whole entry, looked up): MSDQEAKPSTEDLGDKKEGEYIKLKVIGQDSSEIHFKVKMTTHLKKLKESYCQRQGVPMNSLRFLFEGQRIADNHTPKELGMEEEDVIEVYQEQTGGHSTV
NadD inh: inhibitors of S. aureus NadD, primary screen, biochemical, colorimetric, uHTS | purified NadD enzyme, colorimetric absorbance read-out | inhibition, % at 20 µM | AID 602399, 2012 | 360,000 tested, 0.78% active; in the data active = inhibition above about 26%
Scp-1 inhibitor: Scp-1 phosphatase inhibitors, primary screen, biochemical, colorimetric, uHTS; Carboxy-terminal domain RNA polymerase II polypeptide A small phosphatase 1 (Homo …; AID 493091, 2011; 340,000 tested, 0.88% active; Recombinant Scp1, phosphopeptide, malachite green phosphate absorbance; inhibition, % at 20 µM;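 active = inhibition above about 50% at 20 µM, limit read from the data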;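 also: plate controls were DMSO wells with enzyme for no effect and wells lacking enzyme for full effect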
Target sequence (Q9GZU7 76-261 limits assumed): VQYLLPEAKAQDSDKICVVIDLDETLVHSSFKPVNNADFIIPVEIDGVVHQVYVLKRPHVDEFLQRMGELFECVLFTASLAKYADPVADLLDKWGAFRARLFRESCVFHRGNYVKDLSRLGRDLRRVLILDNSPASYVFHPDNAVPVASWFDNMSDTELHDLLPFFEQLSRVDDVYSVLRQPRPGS
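Material: truncated SCP-1 phosphatase (76-261aa) / Buffer or medium: 50 mM Tris acetate pH 5.5, 0.005% Tween-20, 10 mM MgCl2 / Compound dosing: one concentration, 20 µM, with 1.0% DMSO / Incubation: 45 min room-temperature reaction, 5 min colour, 30 min stabiliser / Detection: colorimetric free-phosphate detection, absorbance 630 nm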
LMPTP inh: LMPTP phosphatase inhibitors, primary screen, biochemical, fluorescence intensity, uHTS; 360,000 tested, 0.22% active; recombinant LMPTP-A, OMFP fluorogenic substrate; inhibition, % at 20 µM; AID 651560, 2012;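 active = compounds that cut the enzyme signal by at least half of the control window in the single-dose screen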;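 also: plate controls were DMSO wells with enzyme plus substrate for no effect and substrate without enzyme for full effect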
Target sequence (P24666 whole entry, looked up): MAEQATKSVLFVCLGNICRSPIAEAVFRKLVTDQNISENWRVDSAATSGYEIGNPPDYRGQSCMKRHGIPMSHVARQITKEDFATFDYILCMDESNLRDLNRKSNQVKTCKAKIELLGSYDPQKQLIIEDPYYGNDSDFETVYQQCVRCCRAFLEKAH
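Buffer or medium: Bis-Tris pH 6.0, DTT, detergent; Assay system: LMPTP-A enzyme; Quantity: 0.625 nM enzyme; Detection: endpoint fluorescence intensity; Times: 50 min dark incubation at room temperature; Controls: substrate-only low control, DMSO enzyme-plus-substrate high control; Doses: single 20 µM dose; Read-out: percent inhibition versus substrate-only and uninhibited controls; Reagent: 400 µM OMFP.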
The depositor's hits bear a star; . = no result given; + = active, no number. Sampled rows, rich in hits. Any-hit rate of the full collection: about 2.4%.

SMILES	DNMT1 inh	STEP inh	SUMO1 PPI mod	NadD inh	Scp-1 inhibitor	LMPTP inh
C/C=C\C=C/C(=O)Nc1cccc(C2=NOC3(C2)C[C@@H](C(N)=O)N(C(=O)/C=C/C=C\C)C3)c1 (stereo not given in full)	64.4*	2.5	95.2*	30.8*	79.5*	6.4
COc1cc(OC)cc(OCC(O)Cn2ccnc2)c1 (stereo not given)	-0.7	-10.7	-5.1	0.8	-2.7	-1.5
O=C(CSc1nc2nn(-c3ccccc3)c(=O)c-2c2n1CCCCC2)Nc1ccc(F)c(F)c1	-11.2	1.6	-15.1	39.0*	-12.4	3.2
CCCNC(=O)CN1C(=O)NC2(CCCc3cc(OC)ccc32)C1=O (stereo not given)	3.7	-1.7	2.8	-3.3	-6.4	-1.4
Cc1ccc(C)c(NC(=O)CSc2nnc(C3CCCCC3)o2)c1	2.2	4.1	5.1	-0.5	-4.4	1.3
C#CC(=O)CC1(CN(Cc2ccccc2)C(=O)OC(C)(C)C)CCCCC1	54.5*	-1.0	4.0	8.2	-3.6	0.1
Cc1ccc(C)n1-c1sccc1C(=O)O	106.8*	75.0*	66.3*	17.7	79.9*	40.3
Cc1ccccc1NC(=O)COC(=O)c1ccc(S(=O)(=O)N2CCCCCC2)cc1	37.9	1.0	3.5	14.0	-4.9	-0.6
Cc1cc(Br)ccc1NC(=O)c1sc2ncnc(N3CCN(c4ccccn4)CC3)c2c1C	-7.1	2.2	-79.3	30.1*	10.9	3.6
Clc1cccc(-c2ccc(C3Nc4cccc5cccc(c45)N3)o2)c1	43.6	0.3	15.1	52.4*	10.6	53.2*
Cc1cccc2c(N=Nc3ccc(S(=O)(=O)Nc4ccc(Cl)cc4)cc3[N+](=O)[O-])c(O)[nH]c12	-0.2	4.0	-13.8	33.1*	-0.7	6.7
COc1cc(N)c2ncsc2c1	-7.9	-3.2	-0.5	0.6	-4.7	-1.4
FC(F)(F)c1ccc(-c2nnc(-c3ccccn3)c(-c3ccccn3)n2)nc1	0.8	-0.3	-31.0	2.0	-3.3	-1.4
CC1(C)Cc2c(C#N)c(N3CCN(C(=O)c4ccco4)CC3)nc(-c3ccco3)c2CS1	4.2	-7.8	3.6	2.2	55.8*	-0.3
O=C(Nc1nccs1)c1cc(-c2ccccn2)nc2c(Cl)cccc12	27.0	0.2	53.4*	8.5	-4.8	0.4
N#CCc1ccc(NC(=O)/C=C/c2ccc([N+](=O)[O-])o2)cc1	27.3	2.6	-21.6	9.6	40.4	4.6
Cc1cc(C(=O)NCc2ccc(Cl)cc2)n(-c2ccccc2)n1	0.2	0.0	-3.5	-10.1	8.6	1.0
C#CCOCCOCCOCCNc1nc(N2CCN(C(=O)CCCCCCCCCCNC(=O)[C@H](CCCCN)n3cc(C[C@@H](C)CC)nn3)CC2)nc(N2CCN(C(=O)CCCCCCCCCCNC(=O)[C@H](CCCCN)n3cc(C[C@@H](C)CC)nn3)CC2)n1	-127.4	12.5	66.6*	47.9*	53.0*	3.5
Cc1cc(N2CCN(S(=O)(=O)c3ccc(Cl)cc3)CC2)c2ccccc2n1	-3.3	-0.3	-3.4	-5.8	4.6	47.5
CCC(=O)Nc1nonc1-c1nc2ccccc2n1Cc1ccc(Cl)c(Cl)c1	.	.	.	.	56.3*	.
O=C(CSc1nc2nn(-c3ccccc3)c(=O)c-2c2n1CCCCC2)c1ccc(O)c(O)c1	1.8	2.8	2.6	57.3*	48.6	67.8*
O=C1NC[C@H](Cc2ccccc2)N(C[C@@H]2CCCN2C[C@H](Cc2ccccc2)N2C[C@H](Cc3ccccc3)N(CC3CCCCC3)C(=O)C2=O)C1=O	-5.9	3.9	14.8	21.9	.	4.5
O=C(N/N=C/c1cccnc1)c1ccccc1Cl	-1.8	-1.8	2.1	-8.0	-4.2	-2.0
O=C(/C=C/c1ccco1)Nc1cccc2cccnc12	63.4*	1.5	28.0	16.3	0.8	50.1*
CCOc1ccc(NS(=O)(=O)c2ccc(C(=O)N3CCCC(C)C3)cc2)cc1 (stereo not given)	-0.4	2.5	-2.1	-5.1	-6.9	-0.5
SMILES	DNMT1 inh	STEP inh	SUMO1 PPI mod	NadD inh	Scp-1 inhibitor	LMPTP inh
COc1ccc(OC)c(CC(NC(C)=O)C(=O)NC2CCN(c3nc(OC)nc(OC)n3)CC2)c1 (stereo not given)	-3.7	2.3	-2.1	0.5	-3.0	1.1
Nc1nc(N)nc(-c2ccc(Cl)c(Cl)c2)n1	-6.6	-3.5	0.1	-4.8	-4.4	-0.8
Cc1cc2nc3c(=O)[nH]c(=O)[nH]c3nc2c([N+](=O)[O-])c1N	110.5*	-9.0	100.0*	4.6	72.5*	10.0
CCOC(=O)C1=C(O)/C(=C\c2ccc(CNS(=O)(=O)c3ccc(Br)cc3)o2)N=C1C	41.4	0.5	10.3	20.2	-2.3	3.5
CCC(C)NC(=O)CSc1nc2cc3c(cc2c(=O)n1Cc1ccco1)OCO3 (stereo not given)	14.0	-1.0	42.3*	-0.5	-5.2	-0.9
Cn1cc(SCC(=O)NCc2ccc(F)cc2)c2ccccc21	3.6	-2.2	-2.4	-8.5	-6.5	-0.1
O=C(NCCCN1CCCC1=O)Nc1ccccc1Cl	3.2	1.3	-5.3	-6.0	-10.5	-0.4
Cc1ccc(NC(=O)c2ccc3nc[nH]c3c2)c(O)c1	-2.6	2.4	0.1	1.5	-14.4	-0.7
Nc1nc(N)c2c(ccc3c2ccn3Cc2cccc([N+](=O)[O-])c2)n1	-9.6	8.1	10.4	1.6	.	68.6*
Cc1cccc(N2CCN(C(=O)c3ccc4nccnc4c3)CC2C)c1 (stereo not given)	1.2	-3.5	-0.4	4.5	-9.5	-1.5
CC1(C)CC(N2CCN(Cc3ccccc3)CC2)=CC(=[N+]2CCCCC2)C1	0.9	1.2	0.5	12.1	106.4*	1.7
Cc1ccc2c(c1)c(/C=C/c1cc[n+](C)cc1)c(C)n2C	22.7	-19.3	-268.8	20.5	53.8*	12.6
C#CCOCCOCCOCCNc1nc(N2CCN(C(=O)CCCCCCCCCCNC(=O)Cn3cc(C[C@@H](C)O)nn3)CC2)nc(N2CCN(C(=O)CCCCCCCCCCNC(=O)[C@H](CCCCN)n3cc(C[C@@H](C)CC)nn3)CC2)n1	-108.8	4.2	26.0	43.9*	33.4	5.8
CC(=O)Nc1ccc(NC(=O)CSc2ccc(-c3ccc(-n4ccnc4)cc3)nn2)cc1	-3.3	2.1	41.8*	-2.3	-0.8	8.1
O=C(CSc1nnc(-c2ccco2)c(-c2ccco2)n1)c1ccccc1	84.7*	5.4	29.9	19.7	45.0	8.0
CC(C(=O)Nc1ccc([N+](=O)[O-])cc1Cl)N1CCN(S(=O)(=O)c2cccs2)CC1 (stereo not given)	-6.7	0.1	-10.4	5.7	4.8	0.7
